# Measured values as given in ChEMBL document CHEMBL4819017 (Eur J Med Chem, 2021).
# pIC50: −log10 of the molar value.
# What was measured:
# [1] = biological target: Serine/threonine-protein kinase mTOR (Homo sapiens, UniProt P42345); test: Inhibition of recombinant human GST tagged mTOR (1360 to 2549 residues) expressed in baculovirus expression system measured by LanthaScreen assay
# Outline: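 mTOR inhibition measured by LanthaScreen assay; IC50 values average two independent experiments.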
# [2] = biological target: Voltage-gated inwardly rectifying potassium channel KCNH2 (Homo sapiens, UniProt Q12809); test: Inhibition of human ERG by fluorescence polarization assay
# Outline: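 Predictor h-ERG membrane preparations (sonicated) incubated with test compound dilutions and fluorescent tracer (working 4X tracer at 4 nM) at room temperature for ≥1 h. Read-out by fluorescence polarization, ex 530/25, em 590/35.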
# [3] = biological target: Phosphatidylinositol 4,5-bisphosphate 3-kinase catalytic subunit alpha isoform (Homo sapiens, UniProt P42336); test: Inhibition of human full length p110alpha (1 to 1068 residues) expressed in baculovirus-infected Sf21 cells by ADP-Hunter Plus assay
# Homo sapiens = species: Homo sapiens; test: Selectivity ratio of IC50 for recombinant human GST tagged mTOR (1360 to 2549 residues) expressed in baculovirus expression system to IC50 for human full length p110alpha (1 to 1068 residues) expressed in baculovirus-infected Sf21 cells
# Outline: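 mTOR activity measured by LanthaScreen assay. PI3K-α activity measured by ADP Hunter Plus (ADP accumulation, fluorescence ex 544/em 580 nm), normalized to no-compound control and fitted to a sigmoid dose-response curve. IC50s are the average of two independent experiments. Ratio is mTOR IC50 over PI3K-α IC50.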
# Chain of Voltage-gated inwardly rectifying potassium channel KCNH2 (Q12809 whole entry): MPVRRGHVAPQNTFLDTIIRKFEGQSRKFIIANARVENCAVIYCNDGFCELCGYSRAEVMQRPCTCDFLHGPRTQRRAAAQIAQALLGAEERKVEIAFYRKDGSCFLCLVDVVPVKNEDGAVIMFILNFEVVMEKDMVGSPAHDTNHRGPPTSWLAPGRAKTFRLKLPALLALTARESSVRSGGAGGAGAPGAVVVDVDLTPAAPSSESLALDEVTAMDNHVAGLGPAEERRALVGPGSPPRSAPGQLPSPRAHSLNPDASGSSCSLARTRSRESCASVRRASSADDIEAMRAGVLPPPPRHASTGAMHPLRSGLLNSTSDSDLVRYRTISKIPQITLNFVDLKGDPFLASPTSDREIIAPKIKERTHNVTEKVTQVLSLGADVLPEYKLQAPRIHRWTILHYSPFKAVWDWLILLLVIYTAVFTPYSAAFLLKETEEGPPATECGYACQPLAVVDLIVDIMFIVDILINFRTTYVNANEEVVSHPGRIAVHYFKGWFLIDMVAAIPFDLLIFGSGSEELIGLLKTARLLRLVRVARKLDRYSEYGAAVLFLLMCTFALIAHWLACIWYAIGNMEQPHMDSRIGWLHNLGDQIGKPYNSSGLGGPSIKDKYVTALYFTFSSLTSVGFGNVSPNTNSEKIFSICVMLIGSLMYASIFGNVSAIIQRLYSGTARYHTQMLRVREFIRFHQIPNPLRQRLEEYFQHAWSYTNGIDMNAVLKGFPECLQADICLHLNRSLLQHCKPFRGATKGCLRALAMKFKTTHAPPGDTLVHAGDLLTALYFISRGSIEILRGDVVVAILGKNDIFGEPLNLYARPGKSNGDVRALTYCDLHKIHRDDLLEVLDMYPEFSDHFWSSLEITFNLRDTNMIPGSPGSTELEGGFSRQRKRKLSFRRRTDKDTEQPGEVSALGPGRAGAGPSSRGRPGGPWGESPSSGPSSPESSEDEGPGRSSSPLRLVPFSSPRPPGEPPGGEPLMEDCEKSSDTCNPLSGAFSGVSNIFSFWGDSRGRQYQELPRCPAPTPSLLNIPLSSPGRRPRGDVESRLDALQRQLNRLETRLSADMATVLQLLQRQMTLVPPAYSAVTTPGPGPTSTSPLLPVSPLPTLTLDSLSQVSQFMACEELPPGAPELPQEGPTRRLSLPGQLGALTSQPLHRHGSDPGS
# Chain of Phosphatidylinositol 4,5-bisphosphate 3-kinase catalytic subunit alpha isoform (P42336 whole entry, the tested form may be a part, canonical isoform): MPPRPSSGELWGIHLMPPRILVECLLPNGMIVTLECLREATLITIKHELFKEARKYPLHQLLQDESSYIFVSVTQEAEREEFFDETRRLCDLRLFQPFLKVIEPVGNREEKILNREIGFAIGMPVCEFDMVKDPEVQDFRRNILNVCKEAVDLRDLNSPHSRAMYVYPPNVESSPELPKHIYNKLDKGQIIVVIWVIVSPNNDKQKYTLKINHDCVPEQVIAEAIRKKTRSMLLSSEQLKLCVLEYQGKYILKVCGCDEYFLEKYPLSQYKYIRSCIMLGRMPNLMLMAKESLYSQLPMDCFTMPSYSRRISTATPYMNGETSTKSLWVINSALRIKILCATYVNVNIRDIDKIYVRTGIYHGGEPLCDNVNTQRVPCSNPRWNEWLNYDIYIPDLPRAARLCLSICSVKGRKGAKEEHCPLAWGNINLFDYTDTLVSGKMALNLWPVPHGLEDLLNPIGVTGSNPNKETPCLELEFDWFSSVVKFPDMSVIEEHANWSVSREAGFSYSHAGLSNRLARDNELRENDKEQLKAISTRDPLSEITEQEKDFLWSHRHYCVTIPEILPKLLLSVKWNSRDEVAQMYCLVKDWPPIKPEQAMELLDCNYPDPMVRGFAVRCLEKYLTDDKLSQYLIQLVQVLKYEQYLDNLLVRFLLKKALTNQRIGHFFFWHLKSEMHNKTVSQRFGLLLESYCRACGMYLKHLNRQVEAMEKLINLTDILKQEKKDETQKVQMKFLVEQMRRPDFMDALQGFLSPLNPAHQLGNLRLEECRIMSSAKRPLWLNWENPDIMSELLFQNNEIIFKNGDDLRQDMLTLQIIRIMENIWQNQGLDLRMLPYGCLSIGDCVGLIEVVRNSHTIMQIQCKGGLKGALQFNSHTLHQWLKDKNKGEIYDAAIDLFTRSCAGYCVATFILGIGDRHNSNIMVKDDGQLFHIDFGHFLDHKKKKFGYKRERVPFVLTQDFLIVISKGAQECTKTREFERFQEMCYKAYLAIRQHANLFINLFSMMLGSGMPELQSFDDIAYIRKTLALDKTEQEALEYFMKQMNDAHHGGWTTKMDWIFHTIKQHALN
SMILES,pIC50 [1],pIC50 [2],pIC50 [3],Ratio IC50 (Homo sapiens)
COc1ncc2cc1NS(=O)(=O)c1cccc(c1)C(=O)NCc1cncc(c1)-c1ccnc3ccc-2cc13,9.52,–,–,–
COc1ncc2cc1NS(=O)(=O)c1cccc(c1)C(=O)NCc1cccc(c1)-c1ccnc3ccc-2nc13,< 5.00,–,–,–
COc1ncc2cc1NS(=O)(=O)c1cc(c(F)cc1F)C(=O)NCc1cncc(c1)-c1ccnc3ccc-2nc13,8.27,–,–,–
COc1ncc2cc1NS(=O)(=O)c1cccc(c1)C(=O)NCCn1cc(cn1)-c1cnn3ccc-2nc13,7.18,–,–,–
COc1ncc2cc1NS(=O)(=O)c1cccc(c1)C(=O)NCc1cccc(c1)-c1ccnc3ccc-2cc13,7.68,–,–,–
COc1ncc2cc1NS(=O)(=O)c1cccc(c1)C(=O)N1CCc3ccc(cc3C1)-c1ccnc3ccc-2cc13,6.60,–,–,–
COc1ncc2cc1NS(=O)(=O)c1cc(c(F)cc1F)C(=O)NCc1cccc(c1)-c1ccnc3ccc-2cc13,7.20,–,–,–
COc1ncc2cc1NS(=O)(=O)c1cccc(c1)C(=O)NCc1cncc(c1)Cc1cnc3sc-2nn13,6.44,< 4.52,8.05,40.4
COc1ncc2cc1NS(=O)(=O)c1cccc(c1)C(=O)NCCn1cc(cn1)-c1cnc3ccc-2nn13,8.25,–,–,–
COc1ncc2cc1NS(=O)(=O)c1cccc(c1)C(=O)NCCn1cc(cn1)-c1ccnc3ccc-2cc13,6.60,–,–,–
COc1ncc2cc1NS(=O)(=O)c1cccc(c1)C(=O)NCCn1cc(cn1)-c1cnc3ccc-2cn13,5.24,< 4.52,–,–
COc1ncc2cc1NS(=O)(=O)c1cccc(c1)C(=O)NCc1cncc(c1)-c1cnn3ccc-2nc13,7.17,–,–,–
COc1ncc2cc1NS(=O)(=O)c1cccc(c1)C(=O)NCc1cccc(c1)-c1cnn3ccc-2nc13,< 5.00,< 4.52,6.35,> 22
